In the library only some 3.7% were active in any assay of this set; here they are far more common.
KCNQ1 act: potentiators or activators of KCNQ1 channel, primary screen, cell-based, thallium flux, high-throughput; Potassium voltage-gated channel subfamily KQT member 1 (Homo sapiens), P51787; CHO-K1 KCNQ1, thallium flux FluxOR fluorescence; stronger effect = higher value; B-score at 10 µM; 310,000 tested, 0.35% active;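 active = fluorescence ratio B-score, a plate-corrected score, at least three library SD, with initial intensity B-score within 5 SD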
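Assay system: stable KCNQ1 CHO-K1 line; medium: assay buffer, equal DMSO in all wells; timing: 90 min dye loading and 20 min compound exposure, both at room temperature; technique: kinetic FluxOR thallium fluorescence, 10-s 1-Hz baseline, 110-s post-stimulus read; read-out basis: B score of baseline-normalized fluorescence ratio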
KCNK9 inh: KCNK9 potassium channel inhibitors, primary screen, HEK293 cells, thallium flux | 310,000 tested, 1.2% active | B-score at 10 µM | FluxOR thallium flux fluorescence; stronger effect = lower value;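 active = ratio B-score over 3 SD below the library mean, with starting fluorescence within 5 SD of its mean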;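 note: negative B-score means less thallium flux so channel inhibition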
Kir21 block: inhibitors of mouse Kir2.1 inward-rectifier potassium channel; Inward rectifier potassium channel 2 (Mus musculus), P35561; HEK293-Kir2.1, FluxOR thallium flux fluorescence; stronger effect = lower value; B-score at 10 µM; 310,000 tested, 0.85% active; AID 1672, 2009;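 active = fluorescence ratio B-score at or below minus 3 SD of library scores, with starting-brightness B-score within 2 SD, cut at about -4.2 in these data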;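 note: channel flux triggered by added potassium and thallium sulfate stimulus; B-score of peak minus minimum fluorescence over baseline after thallium stimulus; more negative B-score means stronger Kir2.1 block with less thallium influx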
Target sequence (P35561 whole entry, looked up): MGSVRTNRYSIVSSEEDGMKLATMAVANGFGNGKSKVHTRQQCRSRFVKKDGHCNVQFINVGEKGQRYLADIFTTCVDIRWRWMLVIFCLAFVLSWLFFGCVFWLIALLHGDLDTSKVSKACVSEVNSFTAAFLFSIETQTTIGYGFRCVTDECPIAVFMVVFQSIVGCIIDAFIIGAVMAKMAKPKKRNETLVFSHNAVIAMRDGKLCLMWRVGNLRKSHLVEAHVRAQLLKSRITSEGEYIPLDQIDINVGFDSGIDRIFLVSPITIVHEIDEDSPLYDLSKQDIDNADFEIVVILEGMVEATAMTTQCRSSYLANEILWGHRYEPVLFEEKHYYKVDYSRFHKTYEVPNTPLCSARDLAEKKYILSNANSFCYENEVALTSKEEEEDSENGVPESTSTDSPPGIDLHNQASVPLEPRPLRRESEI
hERG protect: hERG rescue from dofetilide block, primary screen, cell-based, CHO-hERG, FluxOR thallium flux, dofetilide IC70; Voltage-gated inwardly rectifying potassium channel KCNH2 (Homo sapiens), Q12809; 310,000 tested, 0.51% active; dofetilide IC70 present; activation (rescue from dofetilide block), less the hit threshold, % at 10 µM;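 active = activation above the mean of controls blocked by dofetilide plus 5 SD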;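 note: thallium influx through hERG after potassium depolarization seen as dye fluorescence rise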
KCNK3 block: human KCNK3 channel inhibitors, primary screen, CHO cells, FluxOR thallium flux, B-score. AID 602410, 2012. B-score at 10 µM. FluxOR fluorescence; stronger effect = lower value. 340,000 tested, 0.84% active;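 active = B-score under library mean minus 4 SD, starting fluorescence ratio at most library mean plus 5 SD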;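 note: more negative B-score means stronger inhibition of thallium flux through KCNK3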
KCNQ1 inh: inhibitors of human KCNQ1 channel, primary screen, cell-based, thallium flux, high-throughput. AID 2642, 2010. B-score at 10 µM. Potassium voltage-gated channel subfamily KQT member 1 (Homo sapiens), P51787. 310,000 tested, 1.3% active. CHO-K1 KCNQ1, FluxOR thallium flux fluorescence; stronger effect = higher value;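 active = compounds whose thallium flux B-score, printed positive for inhibition, exceeds three library SD while starting fluorescence stays within three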;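 note: channel opened by potassium depolarization with thallium stimulus after 20 min compound exposure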
KCNK9 inh conf: KCNK9 potassium channel inhibitors, confirmation, HEK293 cells, thallium flux, duplicate; FluxOR thallium flux fluorescence; 4,900 tested, 43% active; inhibition, % at 10 µM; shares compounds with KCNK9 inh;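 active = thallium signal inhibited by more than 5 SD of the compound-free buffer control wells, on both duplicate plates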;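 note: 0% = assay buffer control wells without compound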
Kir21 sel: mouse Kir2.1 channel inhibition, confirmation, selectivity assay for KCNK9 modulator project, cell-based, HEK293, thallium flux | shares compounds with KCNK9 inh | Kir2.1 cells, FluxOR thallium flux fluorescence | inhibition, % at 10 µM | 4,900 tested, 4% active;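 active = thallium signal drop more than 5 SD beyond the mean of the no-compound control wells, seen in both duplicate plates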;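 note: signal is fluorescence rise after thallium addition divided by baseline fluorescence; plate controls were assay buffer only for no effect and full block by chlorpromazine control for full effect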
KCNK9 uninduced: thallium flux in non-induced HEK293 cells, confirmation, counter-screen for KCNK9 inhibitor project, cell-based, second counter screen, non-induced KCNK9-HEK293; FluxOR thallium flux; inhibition, % at 10 µM; shares compounds with KCNK9 inh; 4,900 tested, 40% active;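 active = thallium signal drop beyond 5 SD of the untreated control mean, on both duplicate plates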;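 note: plate controls were buffer only IC0 wells for no effect and SID17386958 at its maximal inhibitory level for full effect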
* marks the source's active call; other numbers are inactive results; i = inactive; / = not tested or not shown.

SMILES | KCNQ1 act | KCNK9 inh | Kir21 block | hERG protect | KCNK3 block | KCNQ1 inh | KCNK9 inh conf | Kir21 sel | KCNK9 uninduced
O=C(NCc1nnc(SCC(=O)N2CCCC2)o1)c1cccc(C(F)(F)F)c1 | i | i | -0.87 | -5.5 | i | i | / | / | /
COc1ccc(-c2cc3ccccc3oc2=O)cc1NC(=O)c1ccc(Br)o1 | i | i | -0.76 | -0.7 | i | i | / | / | /
Cc1cc(=O)oc2c(C)c(OC(C)C(=O)Nc3ccc(N4CCC(C)CC4)cc3)ccc12 (stereo not drawn) | i | i | -0.58 | -7.6 | i | i | / | / | /
Cc1nccc(-c2ccc(-n3cnc4ccccc43)cc2)n1 | i | i | 0.2 | -7.4 | i | i | i | i | i
COc1ccc(C(=O)Nc2ccc3c(c2)C(=O)N(C)C3=O)cc1OC | i | i | 0.05 | -8.7 | i | i | / | / | /
Cn1cc(CN2CCCC(C(=O)c3cc(F)ccc3F)C2)c2ccccc21 (stereo not drawn) | i | i | 0 | -12.3 | i | i | i | i | i
CCSc1nnc(NC(=O)c2c(-c3ccccc3Cl)noc2C)s1 | i | i | 0.98 | -8.4 | i | i | / | / | /
CCc1ccc(N(CC(=O)NC2CCCCC2)C(=O)CCC(=O)Nc2ccccn2)cc1 | i | i | 0 | -2.6 | i | i | / | / | /
Cc1nn(-c2nc3ccccc3[nH]2)c(=O)c2ccccc12 | i | i | -0.49 | -3.6 | i | i | / | / | /
Cn1cc([N+](=O)[O-])c(C(=O)N(Cc2ccccc2)Cc2ccccc2)n1 | i | i | 0.36 | -10.3 | i | i | / | / | /
Cc1cccc(N2CCN(C(=O)Cc3ccc(Br)cc3)CC2)c1C | i | i | -0.57 | -16.6 | i | i | i | i | 26.5%*
Cc1ccc(C(=O)Nc2ccccc2-c2ccccc2)cc1S(=O)(=O)Nc1cccc(C)c1C | i | -9.39* | -0.31 | -6.9 | -11.2* | 6* | 40.5%* | i | 41.5%*
COC(=O)c1ccc(C(C(=O)NC2CCCCC2)N(Cc2ccc(F)cc2)C(=O)Cc2cccs2)cc1 (stereo not drawn) | i | -10.5* | -1.48 | -2.6 | i | i | i | i | 31.0%*
COC(=O)CN(c1nc(C)cc(OC)n1)S(=O)(=O)c1ccccc1 | i | i | -3.16 | -3.3 | i | i | / | / | /
COc1cc(/C=C(\NC(C)=O)C(=O)Nc2ccc(NC(C)=O)cc2)ccc1OC(C)=O | i | i | -0.6 | -2.0 | i | i | / | / | /
COc1cccc(CN2CCN(Cc3cccc(Br)c3)CC2)c1OC | i | i | -0.69 | -8.2 | i | i | i | i | i
CC(C(=O)N1CCc2ccccc21)N1CCN(c2cccc(C(F)(F)F)c2)CC1 (stereo not drawn) | i | i | 0.24 | -9.5 | i | i | i | i | i
O=C(CCN1C(=O)/C(=C/c2cccs2)SC1=S)N1CCCCC1 | i | i | -0.19 | -11.3 | i | i | / | / | /
Cc1c(Cl)cccc1NC(=S)N(CCN(C)C)C(C)c1ccco1 (stereo not drawn) | i | i | 1.75 | -7.4 | i | i | i | i | i
Cc1ccc(S(=O)(=O)N2CCC(=O)N(C(CO)Cc3ccccc3)CC2)cc1 (stereo not drawn) | i | i | 0.3 | -7.0 | i | i | / | / | /
O=C(CSc1nc2ccccc2s1)N1c2ccccc2Sc2ccc(Cl)cc21 | i | i | -1.15 | -7.3 | i | i | / | / | /
COc1ccc(/C=C2/C(=O)N(c3ccccc3)N=C2C)cc1 | i | i | 2.43 | 0.2 | i | i | / | / | /
CCOC(=O)C1(CCOc2ccccc2)CCN(Cc2cccn2-c2ncccn2)CC1 | i | i | -1.38 | -19.6 | i | i | i | i | i
CCn1cnc2scc(-c3ccccc3)c2c1=O | i | i | 0.05 | -10.3 | i | i | / | / | /
COc1ccc(C2=NOC(C(=O)N3CCN(C(=O)c4ccco4)CC3)C2)cc1OC (stereo not drawn) | i | i | -2.03 | -7.3 | i | i | / | / | /
SMILES | KCNQ1 act | KCNK9 inh | Kir21 block | hERG protect | KCNK3 block | KCNQ1 inh | KCNK9 inh conf | Kir21 sel | KCNK9 uninduced
Nc1ccc(N=Nc2ccccc2)cc1[N+](=O)[O-] | / | / | / | / | i | / | / | / | /
COc1cccc(/C=C2\SC(=S)N(C(Cc3ccccc3)C(=O)O)C2=O)c1 (stereo not drawn) | i | i | 1.49 | -10.9 | i | i | i | i | i
CN(c1ccccc1)c1nc2ccsc2c(=O)s1 | i | i | -0.56 | -0.7 | i | i | i | i | i
COCCn1c(COc2ccc(C)cc2)nc2ccccc21 | i | i | 0.71 | -4.8 | i | i | / | / | /
COc1ccc(CCC(=O)N2CCN(c3cccc(C)c3C)CC2)cc1 | i | i | -2.06 | -12.9 | i | i | i | i | i
CCCCOC(=O)Cn1c(-c2ccccc2)nc2ccccc2c1=O | i | -11.4* | 1.21 | -6.8 | i | i | 56.5%* | i | 52.0%*
O=C(CNC(=O)Cc1ccccc1)NCc1cccc(C(F)(F)F)c1 | i | i | -0.26 | -9.8 | i | i | / | / | /
CCCCc1cc(=O)oc2c(C)c(OCc3nn[nH]n3)ccc12 | i | i | -0.18 | -4.6 | i | i | / | / | /
COc1ccccc1C(C)Nc1ccc(S(=O)(=O)N2CCN(C)CC2)cc1[N+](=O)[O-] (stereo not drawn) | / | / | / | / | i | / | / | / | /
O=C(N/N=C/c1ccncc1)c1ccccc1OCc1ccc(Br)cc1 | i | -8.93* | -0.74 | -9.4 | i | i | i | i | i
COC(=O)c1ccc(COc2ccccc2/C=C(\C#N)C(=O)Nc2c(C)cc(C)cc2C)cc1 | i | -15.8* | 0.47 | -16.4 | i | i | 77.5%* | i | 28.5%*
